In ChEMBL document CHEMBL1128709, “Discovery and structure-activity relationships of sulfonamide ETA-selective antagonists” (J Med Chem, 1995):

Legend:
[1] = molecular target: T1, Endothelin-1 receptor (Rattus norvegicus, UniProt P26684); experiment: Antagonism of [125 I]ET-1 binding to the rat endothelin receptor in vascular smooth muscle VSM-A10 cells.; format: cell-based
T1 sequence (P26684 whole entry): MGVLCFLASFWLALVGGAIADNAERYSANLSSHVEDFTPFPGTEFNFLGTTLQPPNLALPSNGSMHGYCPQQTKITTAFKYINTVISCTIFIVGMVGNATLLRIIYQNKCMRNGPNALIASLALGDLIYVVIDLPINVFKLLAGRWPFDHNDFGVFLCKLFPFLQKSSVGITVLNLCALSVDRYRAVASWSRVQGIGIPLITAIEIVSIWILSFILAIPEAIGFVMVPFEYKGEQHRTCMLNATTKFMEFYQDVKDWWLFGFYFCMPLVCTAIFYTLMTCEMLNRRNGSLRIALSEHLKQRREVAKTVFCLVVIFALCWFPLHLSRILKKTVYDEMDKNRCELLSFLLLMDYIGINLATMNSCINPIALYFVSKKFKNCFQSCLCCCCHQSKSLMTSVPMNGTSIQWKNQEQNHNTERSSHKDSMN

[2] = species: Oryctolagus cuniculus; experiment: In vitro functional antagonistic testing by obtaining ET-1 concentration response curves in rabbit carotid artery rings in the presence or absence of antagonist.
Outline: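 Concentration-response curves to ET-1 in rabbit carotid artery rings. KB determined when at least 3 antagonist concentrations were tested; apparent KB calculated when only one concentration was used.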

[3] = species: Rattus norvegicus; experiment: Tested for antagonistic activity against ET-1 induced increase in intracellular [Ca2+] in VSM-A10 cells.; format: functional, cell-based
Outline: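 A10 cells challenged with 3 nM ET-1; the rise in free intracellular Ca2+ was measured with and without compound. Values reported as IC50.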

Row | IC50 [1] [µM] | SMILES | Kb ([2]; read-out: KB app) [µM] | other results
1 | 0.13 | Cc1noc(NS(=O)(=O)c2cccc3c(N4CCCC4=O)cccc23)c1C | – | Kb [2]: 9.6 µM
2 | 6.5 | Cc1noc(NS(=O)(=O)c2ccc(NC(=O)CN)cc2)c1C | – | –
3 | 0.29 | CCc1c(C)noc1NS(=O)(=O)c1cccc2c(N(C)C)cccc12 | 4 | –
4 | 3.38 | COC(=O)c1cccc2c(S(=O)(=O)Nc3onc(C)c3C)cccc12 | – | –
5 | 4.9 | Cc1cnoc1NS(=O)(=O)c1cccc2c(N(C)C)cccc12 | – | –
6 | 50 | Cc1noc(NS(=O)(=O)c2cccc3c(N(C)C)cccc23)c1Cc1ccccc1 | – | –
7 | 15.9 | CCCCN(CCCC)c1cccc2c(S(=O)(=O)Nc3onc(C)c3C)cccc12 | – | –
8 | 15.9 | Cc1noc(NS(=O)(=O)c2cccc3c(N(C)C)cccc23)c1-c1ccccc1 | – | –
9 | 3.05 | Cc1noc(NS(=O)(=O)c2cccc3c(NCCCCCc4ccccc4)cccc23)c1C | – | –
10 | 7.8 | Cc1noc(NS(=O)(=O)c2cccc3c(NCCC(c4ccccc4)c4ccccc4)cccc23)c1C | – | –
11 | 7.8 | Cc1noc(NS(=O)(=O)c2cccc3c(O)cccc23)c1C | 100 | –
12 | 2.89 | Cc1noc(NS(=O)(=O)c2cccc3c(C(C)(C)O)cccc23)c1C | – | –
13 | 13 | CC(=O)N(c1onc(C)c1C)S(=O)(=O)c1ccc(N)cc1 [SULFISOXAZOLE ACETYL] | – | –
14 | > 32 | CC(C)(C)c1cc(NS(=O)(=O)c2ccc(N)cc2)no1 | – | –
15 | 0.59 | Cc1noc(NS(=O)(=O)c2cccc3c(NCc4ccccc4)cccc23)c1C | 0.9 | –
16 | 1.4 | Cc1noc(NS(=O)(=O)c2cccc3ccc(N)cc23)c1C | – | –
17 | 7.8 | Cc1[n-][o+]c(NS(=O)(=O)c2cccc([N+](=O)[O-])c2)c1C | – | –
18 | 38 | Cc1noc(NS(=O)(=O)c2ccc(NC(=O)Nc3ccccc3)cc2)c1C | – | –
19 | 17.3 | Cc1noc(NS(=O)(=O)c2cccc3c(N(C)C)cccc23)c1[N+](=O)[O-] | > 100 | –
20 | – | Cc1cc(NS(=O)(=O)c2ccc(O)cc2)no1 | > 100 | –
21 | 0.4 | CCOC(=O)C(C)Nc1cccc2c(S(=O)(=O)Nc3onc(C)c3C)cccc12 (stereo not drawn) | – | Kb [2]: 3.1 µM

Row | IC50 [1] [µM] | SMILES | Kb ([2]; read-out: KB app) [µM] | other results
22 | 1.17 | CCc1noc(NS(=O)(=O)c2cccc3c(N(C)C)cccc23)c1C | 3 | –
23 | – | Cc1onc(NS(=O)(=O)c2ccc(N)cc2)c1C [SULFATROXAZOLE] | – | IC50 [3]: 40 µM
24 | 1.76 | Cc1noc(NS(=O)(=O)c2cccc3c(N4CCCCC4)cccc23)c1C | 4 | –
25 | – | Cc1noc(NS(=O)(=O)c2cccc3c(N)cccc23)c1C | > 10 | –
26 | 28 | Cc1cc(NS(=O)(=O)c2ccc(N)cc2)on1 | – | –
27 | 153 | CN(C)c1cccc2c(S(=O)(=O)Nc3onc4c3CCCC4)cccc12 | – | –
28 | 31 | CCOC(=O)c1c(C)noc1NS(=O)(=O)c1cccc2c(N(C)C)cccc12 | – | –
29 | – | Cc1cc(NS(=O)(=O)c2ccc(N)cc2)no1 [SULFAMETHOXAZOLE] | > 100 | –
30 | 0.66 | Cc1noc(NS(=O)(=O)c2ccc3cc(N)ccc3c2)c1C | – | Kb [2]: 43 µM
31 | – | Cc1noc(NS(=O)(=O)c2cccc3c(N(C)C)cccc23)c1C [BMS-182874] | – | Kb [2]: 0.52 µM
32 | > 32 | Nc1ccc(S(=O)(=O)Nc2cc(-c3ccccc3)on2)cc1 | – | –
33 | 1 | Cc1noc(NS(=O)(=O)c2ccc(F)cc2)c1C | 40 | –
34 | 0.13 | Cc1noc(NS(=O)(=O)c2cccc3c(N(C)C(C)C)cccc23)c1C | – | Kb [2]: 0.7 µM
35 | 0.27 | Cc1noc(NS(=O)(=O)c2cccc3c(N4CCCCC4=O)cccc23)c1C | 7 | –
36 | 9.8 | Cc1noc(NS(=O)(=O)c2ccc(NCc3ccccc3)cc2)c1C | 100 | –
37 | 0.88 | Cc1noc(NS(=O)(=O)c2cccc3c(NC(=O)C(C)C)cccc23)c1C | – | –
38 | 0.02 | Cc1noc(NS(=O)(=O)c2cccc3c(NC(C)C)cccc23)c1C | – | Kb [2]: 0.33 µM
39 | > 32 | Cc1noc(NC(=O)c2ccc(N)cc2)c1C | – | –
40 | 8.9 | Cc1cc(NS(=O)(=O)c2cccc3c(N(C)C)cccc23)on1 | – | –
41 | 2.1 | CCCNc1cccc(S(=O)(=O)Nc2onc(C)c2C)c1 | – | Kb [2]: 70 µM
42 | > 32 | Cc1noc(N(C)S(=O)(=O)c2ccc(N)cc2)c1C | – | –

Row | IC50 [1] [µM] | SMILES | Kb ([2]; read-out: KB app) [µM] | other results
43 | 27 | CCCNc1ccc(S(=O)(=O)Nc2onc(C)c2C)cc1 | 40 | –
44 | 0.15 | Cc1noc(NS(=O)(=O)c2cccc3c(NC(=S)Nc4ccccc4)cccc23)c1C | – | Kb [2]: 13 µM
45 | 30 | O=S(=O)(Nc1nccs1)c1ccc(O)cc1 | – | –
46 | 32 | Nc1ccc(S(=O)(=O)Nc2noc3c2CCCC3)cc1 | – | –
47 | 4.1 | Cc1noc(NS(=O)(=O)c2ccc(NC(=S)Nc3ccccc3)cc2)c1C | – | –
48 | 0.06 | CCNc1cccc2c(S(=O)(=O)Nc3onc(C)c3C)cccc12 | – | Kb [2]: 0.5 µM
49 | > 32 | Cc1noc(N(CC(=O)O)S(=O)(=O)c2ccc(N)cc2)c1C | – | –
50 | 5.4 | Cc1noc(NS(=O)(=O)c2cccc(-c3ccccc3)c2)c1C | – | –
51 | – | CC(=O)Nc1cccc2cc(S(=O)(=O)Nc3onc(C)c3C)ccc12 | 40 | –
52 | 1.96 | Cc1noc(NS(=O)(=O)c2cccc3c(NCCCC(=O)O)cccc23)c1C | 30 | –
53 | 12 | Cc1noc(NS(=O)(=O)c2ccc(NCC(=O)O)cc2)c1C | – | –
54 | 0.03 | Cc1noc(NS(=O)(=O)c2cccc3c(N4CCCC4)cccc23)c1C | – | Kb [2]: 0.28 µM
55 | 69 | Nc1ccc(S(=O)(=O)Nc2nccs2)cc1 [SULFATHIAZOLE] | – | –
56 | 0.06 | Cc1onc(NS(=O)(=O)c2cccc3c(N(C)C)cccc23)c1C | 0.98 | –
57 | – | Cc1noc(NS(=O)(=O)c2ccc(N)cc2)c1C [SULFISOXAZOLE] | > 100 | IC50 [3]: 40 µM
58 | 0.08 | CCCCCNc1cccc2c(S(=O)(=O)Nc3onc(C)c3C)cccc12 | – | Kb [2]: 0.27 µM
59 | 2.8 | Cc1noc(NS(=O)(=O)c2cccc3c(CN(C)C)cccc23)c1C | 20 | –
60 | 57 | Nc1ccc(S(=O)(=O)Nc2nncs2)cc1 | – | –
61 | – | CC(=O)Nc1cccc2c(S(=O)(=O)Nc3onc(C)c3C)cccc12 | – | Kb [2]: 11 µM
62 | 0.13 | CNc1cccc2c(S(=O)(=O)Nc3onc(C)c3C)cccc12 | – | Kb [2]: 1.6 µM
63 | – | Cc1noc(NS(=O)(=O)c2ccc(O)cc2)c1C | > 100 | –
